Hits are enriched below; roughly 3.4% of the tested compounds scored in any of these assays.
beta cell repl: inducers of beta-cell replication in MIN6 cells; MIN6 cells proliferation, ATPlite luminescence, 48 h; cells starved in 0.2% serum; 100% = growth in 10% serum; proliferation, % at 10 µM; 330,000 compounds, 0.29% hits;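 active = compounds whose signal lies at least 3.5 SD above the mean of all wells on their plate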;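 note: 0% = DMSO-treated cells in low-serum medium and 100% = 10% serum control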
MC4R antag cAMP: antagonists of human melanocortin 4 receptor (MC4R). 360,000 compounds, 0.48% hits. inhibition, % at 6.5 µM. MC4R-expressing cells, MTII-stimulated cAMP, LANCE TR-FRET. P32245;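 active = inhibition above its plate's cutoff, the mean of tested wells on that plate plus 3 SD, cut at about 29% in these data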;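 note: 0% = Melanotan II alone and 100% = Melanotan II plus saturating MCL0020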
Target sequence (P32245 whole entry, looked up): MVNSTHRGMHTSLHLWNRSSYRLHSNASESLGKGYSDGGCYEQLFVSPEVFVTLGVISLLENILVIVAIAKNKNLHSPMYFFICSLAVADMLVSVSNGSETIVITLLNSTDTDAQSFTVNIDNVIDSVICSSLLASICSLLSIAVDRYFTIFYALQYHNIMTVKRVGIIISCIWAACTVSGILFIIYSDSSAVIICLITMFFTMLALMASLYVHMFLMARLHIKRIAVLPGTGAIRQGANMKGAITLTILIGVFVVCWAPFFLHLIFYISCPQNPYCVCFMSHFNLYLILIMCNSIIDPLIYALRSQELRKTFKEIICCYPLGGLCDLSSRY
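Assay system: U2OS-MC4R stable cell line; Also added: Melanotan II; Technique: Eu-cAMP/anti-cAMP TR-FRET, emission 671 nm; Times: 30-min compound, 1-h challenge, 1-h detection, room temperature.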
HTR2A ag: agonists of mouse serotonin 5-HT2A receptor (HTR2A) | CHO-K1 mHTR2A beta-arrestin complementation, luminescence; percent of 30 µM serotonin response | activation, % at 7.6 µM | 360,000 compounds, 0.66% hits | AID 624169;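 active = activation above a run cutoff, the mean activation of all tested compounds plus 3 SD, cut at about 14% in these data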;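 note: 0% = plate median of compound wells and 100% = 30 µM serotonin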
MC4R barr agon: human MC4R agonism via beta-arrestin | U2OS MC4R beta-arrestin complementation, luminescence; percent of melanotan II response, DMSO zero | activation, % at 8.9 µM | 360,000 compounds, 0.98% hits | AID 540308;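 active = activation above a per-plate cutoff, the mean activation of sample wells on that plate plus 3 SD, cut at about 8% in these data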
TMEM16A act: mouse TMEM16A channel activation, primary screen. Q8BHY3. HEK293 TMEM16A/YFP-H148Q/I152L, iodide quench fluorescence; stronger effect = lower value. 340,000 compounds, 0.3% hits. B-score at 10 µM;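 active = fluorescence-ratio B-score plate-corrected deviation score at least 3 library SD below zero, with starting fluorescence score within 5 deviations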;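 note: channel opened by trigger with iodide after compound preincubation; score built on the fluorescence ratio of max minus min over baseline; more negative score means more quench and so TMEM16A activation or potentiation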
TMEM16A inh: inhibitors of mouse TMEM16A calcium-activated chloride channel; Q8BHY3; HEK293 TMEM16A/YFP iodide influx fluorescence, ionomycin; normalized B-score (activity score, 25-100; higher = stronger inhibition) at 10 µM; 310,000 compounds, 1.2% hits;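 active = ratio plate-corrected score three or more library SD toward inhibition, starting fluorescence score within five deviations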;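 note: score derived from kinetic fluorescence span divided by baseline fluorescence per well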
OPRM1 ag: OPRM1 agonism in mouse HTR2A counterscreen. shares compounds with HTR2A ag. U2OS OPRM1 beta-arrestin PathHunter, luminescence; DMSO 0%, DAMGO 9.3 µM 100%. activation, % at 9.3 µM. 2,300 compounds, 5.3% hits. AID 624380;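 active = mean activation above the mean of DMSO-only wells plus 3 SD, cut at about 0.5% in these data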
HTR2A ag conf: confirmation of mouse HTR2A serotonin receptor agonists; shares compounds with HTR2A ag; CHO-K1 PathHunter beta-arrestin recruitment, luminescence; DMSO 0%, 30 µM serotonin 100%; activation, % at 7.6 µM; 2,300 compounds, 19% hits;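 active = mean activation across triplicates above the hit threshold derived in the original primary screen, cut at about 15% in these data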
The depositor's hits bear a star; i = inactive; · = no result shown; ! = not confirmed by another sample.

SMILES	beta cell repl	MC4R antag cAMP	HTR2A ag	MC4R barr agon	TMEM16A act	TMEM16A inh	OPRM1 ag	HTR2A ag conf
CCCCC[C@H](C)N1C[C@@H](COCc2ccccc2)Oc2cc(N3CCC[C@@H]3COC)ccc2S1(=O)=O	·	·	3	·	·	·	·	·
Cc1ccnc(NC(=O)c2ccc(NC(=O)CC3SC(N4CCCC4)=NC3=O)cc2)c1 (centres undefined)	0	1	11	-3	i	i	·	·
COc1ccccc1OCCn1ccnc1	0	4	16*	-1	i	i	-1	-6
O=C(Cn1c(=O)cnc2ccccc21)Nc1cccc(S(=O)(=O)N2CCCCC2)c1	-3	5	1	0	i	·	·	·
Cc1cc(=O)[nH]c(SCC(=O)c2ccc(F)c(C)c2)n1	-3	24	-2	0	i	i	·	·
Cc1ccccc1NC(=O)COc1coc(CN2CCN(c3ccccc3)CC2)cc1=O	-2	-1	3	0	i	i	·	·
C/C(CC(=O)Nc1ccc(N(C)C)cc1)=N\NC(=O)c1ccccc1Cl	·	8	16*	-2	·	·	0.9*	3
O=C(O)CCC(=O)N1CCc2cc(S(=O)(=O)N3CCN(c4ccc(F)cc4)CC3)ccc21	-3	2	15*	0	i	i	0	-1
COc1ccc(N2C(=O)C3CCCN3C2c2cccc(Br)c2)cc1 (centres undefined)	-3	3	1	-1	i	i	·	·
O=C(Nc1ccc(Cl)c(S(=O)(=O)N2CCOCC2)c1)c1ccc(Cl)nc1	0	6	17*	0	i	·	0	0
CC1(C)OC(=O)C2=C(C[C@@H](CCc3ccccc3)O[C@H]2C2CCCC2)O1	·	·	-6	·	·	·	·	·
COc1ccc(Cl)cc1NC(=O)COC(=O)CCNS(=O)(=O)c1cccs1	0	14	-1	-4	i	·	·	·
Cc1cc(C(=O)N2CCN(c3ccc([N+](=O)[O-])cc3)CC2)n[nH]1	-1	10	5	-1	i	i	·	·
O=C1C=CC(=O)N1c1ccc(O)cc1	-7	-7	2	0	i	i	·	·
COc1ccc(NC(=O)c2ccc(NC(=O)CN3CCC(C(N)=O)CC3)cc2)cc1	-4	7	-3	0	i	·	·	·
Oc1cc2c(cc1CN1CCN(c3ncccn3)CC1)OCO2	-3	-8	17*	-3	i	i	-1	123*
O=C(Nc1ccc(N=Nc2ccccc2)cc1)c1ccc(Cl)cc1Cl	2	-17	1	0	i	i	·	·
Cc1ccnc(Sc2ccc([N+](=O)[O-])cn2)n1	-1	-1	2	-1	i	i	·	·
COc1cccc(NC(=O)c2ccnc(N3CCC(C(=O)NCc4cc(OC)ccc4OC)CC3)c2)c1	-3	6	-7	-3	i	i	·	·
CC(C)(C)c1csc(Sc2ccc([N+](=O)[O-])cn2)n1	-4	-7	18*	1	i	i	0.7*	4
COc1ccc(C(=O)N(C)C2CCCN(Cc3ccccc3F)C2)cc1OC (centres undefined)	1	7	17*	-1	i	i	-1	-3
COC(=O)NNC(=O)c1ccccc1OC	-2	-4	5	-1	i	i	·	·
COCCC(=O)N1CCc2ccc(NC(=O)c3ccc(C(F)(F)F)cc3)cc2C1	1	16	32*	0	i	i	1.2*	1
COc1ccc(NC(=O)N(C)C[C@@H]2OCc3cnnn3CCCC(=O)N([C@H](C)CO)C[C@@H]2C)cc1	·	1	10	1	·	·	·	·
OC(c1cccc(Cl)c1)c1nc(/C=C/c2ccccc2)cs1 (centres undefined)	·	1	15*	2	·	·	0	-5
SMILES	beta cell repl	MC4R antag cAMP	HTR2A ag	MC4R barr agon	TMEM16A act	TMEM16A inh	OPRM1 ag	HTR2A ag conf
COc1ccc(CN2CCN(C(=O)c3ccco3)CC2)cc1OC	-2	21	32*	0	i	i	0	82*
CN(c1ccccc1)S(=O)(=O)c1cccc(C(=O)OCC(=O)NCc2ccccc2)c1	-1	14	0	1	i	·	·	·
O=C(NCC(c1ccco1)N1CCN(c2ccccc2F)CC1)c1ccco1 (centres undefined)	-4	-1	15*	-3	i	i	-1	36*
Cc1ccc(NC(=O)COc2ccc(S(=O)(=O)N3CCOCC3)cc2)cc1	-3	3	20*	-3	i	i	-1	-4
O=C1Nc2ccccc2-n2nnnc2C1N1CCN(C(=O)c2ccco2)CC1 (centres undefined)	·	·	20*	·	·	·	-1	-5
COC(=O)c1ccn(CSc2cc(Cl)ccc2Cl)n1	-8	3	21*	-1	i	·	0.6*	4
O=C(c1cccc(C(=O)N(c2ccccn2)C2CCCCC2)c1)N(c1ccccn1)C1CCCCC1	-3	24	30*	4	i	i	0	53*
CCn1ncc(Cl)c1C(=O)NC(=S)Nc1ccccc1Br	-7	14	-1	4	i	i	·	·
COc1cc(C(F)(F)F)ccc1C(=O)NCCc1ccco1	-5	2	5	1	i	i	·	·
O=C(O)c1cccc2c1Cc1cc([N+](=O)[O-])ccc1-2	·	3	15*	-2	i	·	0	-1
CC(C1CC2CCC1C2)n1c(COc2ccccc2F)nnc1SCC(N)=O (centres undefined)	-1	23	13	0	i	i	·	·
CC1=C(C(=O)N(C)C)CC(CC(=O)NC2CCCCC2)C(=O)N1CCCN1CCCC1=O (centres undefined)	·	-4	16*	0	·	·	-1	-4
Cc1nn(Cc2c(F)c(F)c(F)c(F)c2F)c(C)c1NC(=O)c1ccc(COc2cc(Cl)ccc2Cl)cc1	-3	1	-1	3	i	i	·	·
COc1ccc(S(=O)(=O)Cc2ccc(C(=O)N3CCOCC3)o2)cc1	-2	-5	17*	2	i	i	-1	-2

Screening data from PubChem BioAssay.
